Test results from ChEMBL document CHEMBL2062366, “Synthesis and biological evaluation of purpurealidin E-derived marine sponge metabolites: aplysamine-2, aplyzanzine A, and suberedamines A and B” (2012).
≈ marks a conversion by molar mass, not a printed value. Calls of active or inactive are those of the source. The calls are words filed in the database; no cut-off is given here.

test system: Mycobacterium tuberculosis; assay: Antimycobacterial activity against Mycobacterium bovis BCG after 2 weeks by spot culture growth inhibition assay; type: functional; conditions: variant bovis BCG
Summary of the method: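 BCG grown in rolling bottles in 7H9 + 10% ADC + 0.05% Tween 80 to midexponential phase, quality-checked by Ziehl−Neelsen staining. Culture diluted to 10³ cfu/mL; 10 μL spotted onto 7H10 agar + 10% OADC containing compound, 37 °C for 2 weeks. Controls: DMSO (negative), isoniazid (positive). MIC = lowest concentration with no growth.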

Compound | MIC
CN(C)CCCOc1c(Br)cc(CCN)cc1Br | inactive

same assay, conditions: variant bovis BCG, 336 h

Compound | MIC [µg/mL]
COc1ccc(C/C(=N\O)C(=O)NCCc2cc(Br)c(OCCCN(C)C)c(Br)c2)cc1Br | 25 (≈ 38.4 µM)
CNC(Cc1cc(Br)c(OC)c(Br)c1)C(=O)NCCCOc1c(Br)cc(CCN(C)C)cc1Br.Cl (stereo unspecified) [ANOMOIAN A] | 25
COc1c(Br)cc(C[C@@H](C(=O)NCCc2cc(Br)c(OCCCN(C)C)c(Br)c2)N(C)C)cc1Br [APLYZANZINE A] | 25 (≈ 33.6 µM)
COc1ccc(C[C@H](N)C(=O)NCCc2cc(Br)c(OCCCN(C)C)c(Br)c2)cc1Br [SUBEREDAMINE A] | 50 (≈ 78.6 µM)
CN[C@@H](Cc1ccc(OC)c(Br)c1)C(=O)NCCc1cc(Br)c(OCCCN(C)C)c(Br)c1 [SUBEREDAMINE B] | 40 (≈ 61.5 µM)
